Converted amounts (≈) assume the structure as drawn.
Columns and labels:
[1] = tested on: Bacillus subtilis; assay: In vitro antibacterial activity against B. subtilis( NCTC 8236); assay type: functional
Procedure, shortened: (§1)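 Agar dilution MIC in diagnostic sensitivity test agar; inoculum 10^5–10^6 cfu/spot applied with a multipoint inoculator. Test compounds were racemic, so reported values are corrected: only one-half of the observed MIC is taken.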

[2] = tested on: Staphylococcus aureus; assay: Compound was tested in vitro for the antibacterial activity against Staphylococcus aureus (ATCC 6538P); assay type: functional; procedure, shortened: as §1
[3] = tested on: Sarcina lutea (ATCC 9341); assay: In vitro antibacterial activity against Sarcina lutea (ATCC 9341)
[4] = tested on: Escherichia coli; assay: In vitro antibacterial activity against Escherichia coli (ESS); assay type: functional; procedure, shortened: as §1

MIC [1]	MIC [2]	MIC [3]	MIC [4]	Structure (SMILES)
1 µg/mL (≈ 2.88 µM)	0.3 µg/mL (≈ 0.864 µM)	0.03 µg/mL (≈ 0.0864 µM)	1 µg/mL (≈ 2.88 µM)	CC1=C(C(=O)O)N2C(=O)[C@@H](NC(=O)[C@H](N)c3ccccc3)[C@H]2SC1 [CEPHALEXIN ANHYDROUS]
1.5 µg/mL (≈ 4.21 µM)	4 µg/mL (≈ 11.2 µM)	2 µg/mL (≈ 5.61 µM)	1.5 µg/mL (≈ 4.21 µM)	C=C1C2[C@H](NC(=O)COc3ccccc3)C(=O)N2C(C(=O)O)=CC1(C)C (some centres not stated)
1.5 µg/mL (≈ 4.22 µM)	8 µg/mL (≈ 22.5 µM)	0.12 µg/mL (≈ 0.338 µM)	5 µg/mL (≈ 14.1 µM)	C=C1C2[C@H](NC(=O)C(N)c3ccccc3)C(=O)N2C(C(=O)O)=CC1(C)C (some centres not stated)

From ChEMBL document CHEMBL1123171, “Synthesis of delta 3-1-methylene-1-carbacephems” (1986)
